Measurements published in ChEMBL document CHEMBL3407478, “Development of a series of aryl pyrimidine kynurenine monooxygenase inhibitors as potential therapeutic agents for the treatment of Huntington's disease” (J Med Chem, 2015).

Legend:
[1] = Half life in Sprague-Dawley rat cortex at 10 mg equivalents/kg, po after 0.25 to 12 hrs; format: ADME, organism-based
Method in brief: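 Nonfasted male Sprague-Dawley rats; single oral dose 10 mg equiv/kg as 2 mg equiv/mL solution in 10% hydroxypropyl-β-cyclodextrin. Cortex taken from nonperfused brains, sampled 0.25 to 12 h after dosing. Drug measured by LC-MS/MS; half-life derived from concentration-time profile.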

[2] = Fraction unbound in mouse plasma; format: ADME, cell-free
Striatum = assay: Dose normalized AUC (0 to infinity) in Sprague-Dawley rat striatum at 10 mg equivalents/kg, po after 0.25 to 12 hrs; format: ADME, organism-based; details: in vivo
Method in brief: (§1)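 Male Sprague-Dawley rats given a single oral dose of 10 mg equiv/kg as a 2 mg equiv/mL solution in 10% hydroxypropyl-β-cyclodextrin. Plasma, liver, kidney, cortex, striatum and CSF levels were measured from 0.25 to 12 h. Brain tissue was taken from nonperfused brains. CSF AUCN covers 0–8 h because the elimination phase was undefined.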

[3] = AUC (0 to 240 mins) in Sprague-Dawley rat striatal extracellular fluid at 10 mg/kg, po by […] analysis; format: ADME, organism-based; parameters: time < 4 hr, dose 10 mg/kg, route oral
Method in brief: (§2)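 Freely moving Sprague-Dawley rats given 10 mg/kg po, with a microdialysis probe implanted in the striatum. Dialysate was sampled over 0–240 min for free compound and for KYN, KYNA, AA and 3-HK, quantified by LC-MS/MS. Metabolite changes were compared with t = 0 min by 2-way ANOVA.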

Brain [4] = assay: Dose normalized AUC (0 to infinity) in Sprague-Dawley rat brain at 6.2 mg equivalents/kg, iv; format: ADME, tissue-based; details: in vivo
Plasma [5] = assay: Dose normalized AUC (0 to infinity) in BCRP knock out FVB/N mouse plasma at 5 mg equivalents/kg, iv by LC-MS/MS analysis; format: ADME, organism-based; details: in vivo
Method in brief: (§3)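 Male mice given a single 5 mg equiv/kg iv bolus: FVB wild type, Bcrp(−/−), Mdr1a/b(−/−) and Mdr1a/b(−/−)/Bcrp(−/−). Brain and plasma concentration–time profiles were used to derive dose-normalized AUC (0–infinity).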

Cortex [6] = assay: Dose normalized AUC (0 to infinity) in Sprague-Dawley rat cortex at 10 mg equivalents/kg, po after 0.25 to 12 hrs; format: ADME, organism-based; details: in vivo; method in brief: as §1
Brain [7] = assay: Dose normalized AUC (0 to infinity) in BCRP and MDR1a knock out FVB/N mouse brain at 5 mg equivalents/kg, iv by LC-MS/MS analysis; format: ADME, organism-based; details: in vivo; method in brief: as §3
Brain [8] = assay: Dose normalized AUC (0 to infinity) in wild-type FVB/N mouse brain at 5 mg equivalents/kg, iv by LC-MS/MS analysis; format: ADME, organism-based; details: in vivo; method in brief: as §3
[9] = Aqueous solubility of the compound; format: physicochemical
Plasma [10] = assay: Dose normalized Cmax in Sprague-Dawley rat plasma at 12 mg equivalents/kg, po after 1 hr; format: ADME, organism-based; details: in vivo
Cortex [11] = assay: Dose normalized Cmax in Sprague-Dawley rat cortex at 10 mg equivalents/kg, po after 0.25 to 12 hrs; format: ADME, organism-based; details: in vivo; method in brief: as §1
Plasma [12] = assay: Dose normalized AUC (0 to infinity) in Sprague-Dawley rat plasma at 12 mg equivalents/kg, po; format: ADME, cell-free
[13] = Half life in Sprague-Dawley rat liver at 10 mg equivalents/kg, po after 0.25 to 12 hrs; format: ADME, organism-based; method in brief: as §1
[14] = Tmax in Sprague-Dawley rat brain at 12 mg equivalents/kg, po; format: ADME, tissue-based
Method in brief: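 Nonfasted male Sprague-Dawley rats (300−370 g). Single iv tail-vein dose of 6.2 mg equiv/kg (1.24 mg equiv/mL in DMSO:PEG400:water 10:40:50) or oral gavage of 12 mg equiv/kg (1.20 mg equiv/mL in 10% hydroxypropyl-β-cyclodextrin). Terminal bleeds under isoflurane (N = 3) at 0.083−24 h; heparin plasma; tissues snap-frozen.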

Plasma [15] = assay: Dose normalized AUC (0 to infinity) in wild-type FVB/N mouse plasma at 5 mg equivalents/kg, iv by LC-MS/MS analysis; format: ADME, organism-based; details: in vivo; method in brief: as §3
Cerebrospinal fluid = assay: Dose normalized Cmax in Sprague-Dawley rat CSF at 10 mg equivalents/kg, po after 0.25 to 12 hrs; format: ADME, organism-based; details: in vivo; method in brief: as §1
[16] = Permeability from basolateral to apical side in human Caco2 cells; format: ADME, cell-based; details: Caco-2, read-out: permeability
Rattus norvegicus [17] = assay: Inhibition of KMO in Sprague-Dawley rat plasma assessed as time duration for elevation in anthranilic acid plasma level at 10 mg/kg, po by […] analysis; format: functional
Method in brief: (§4)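 Sprague-Dawley rats given a single 10 mg/kg oral dose. KYN, 3-HK, KYNA and AA were quantified in plasma by LC-MS/MS at multiple time points.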

[18] = biological target: T1, Kynurenine 3-monooxygenase (Rattus norvegicus, UniProt O88867); assay: Inhibition of rat KMO assessed as conversion of kynurenine to 3-hydroxykynurenine by LC-MS/MS analysis
T1 sequence (O88867 whole entry): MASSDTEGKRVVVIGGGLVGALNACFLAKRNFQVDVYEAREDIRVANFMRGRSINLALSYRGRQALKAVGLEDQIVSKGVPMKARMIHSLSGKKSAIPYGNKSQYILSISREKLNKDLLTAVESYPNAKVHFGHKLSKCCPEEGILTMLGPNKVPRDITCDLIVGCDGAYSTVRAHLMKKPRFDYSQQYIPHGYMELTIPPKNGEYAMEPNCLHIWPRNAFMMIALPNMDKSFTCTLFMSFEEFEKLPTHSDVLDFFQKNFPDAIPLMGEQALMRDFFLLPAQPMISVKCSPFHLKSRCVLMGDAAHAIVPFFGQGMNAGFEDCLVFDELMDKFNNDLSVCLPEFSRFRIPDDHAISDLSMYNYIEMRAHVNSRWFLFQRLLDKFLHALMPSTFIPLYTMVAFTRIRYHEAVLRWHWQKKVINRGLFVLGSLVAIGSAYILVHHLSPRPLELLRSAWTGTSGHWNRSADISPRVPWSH
Method in brief: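 Mitochondrial fractions from mouse or rat liver tissue used as KMO source. Conversion of kynurenine to 3-hydroxykynurenine quantified by LC-MS/MS; IC50 averaged from triplicate tests.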

[19] = biological target: T1, Kynurenine 3-monooxygenase; assay: Inhibition of KMO in rat microglia cells; format: cell-based
Method in brief: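 Freshly isolated neonatal rat microglial cultures, induced to express KMO by a pro-inflammatory protocol. Exogenous KYN added; conversion to 3-HK monitored by mass spectrometry.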

Rattus norvegicus [20] = assay: Inhibition of KMO in Sprague-Dawley rat striatum brain microdialysate assessed as time duration for elevation in 3-hydroxykynurenice acid level by 2-fold at 10 mg/kg, po by […] analysis; format: functional; method in brief: as §2
Plasma [21] = assay: Dose normalized AUC (0 to infinity) in MDR1a knock out FVB/N mouse plasma at 5 mg equivalents/kg, iv by LC-MS/MS analysis; format: ADME, organism-based; details: in vivo; method in brief: as §3
Rattus norvegicus [22] = assay: Inhibition of KMO in po dosed Sprague-Dawley rat plasma assessed as elevation in anthranilic acid plasma level by […] analysis; format: functional, organism-based
Plasma [23] = assay: Dose normalized AUC (0 to infinity) in Sprague-Dawley rat plasma at 6.2 mg equivalents/kg, iv; format: ADME, cell-free
Plasma [24] = assay: Dose normalized AUC (0 to infinity) in BCRP and MDR1a knock out FVB/N mouse plasma at 5 mg equivalents/kg, iv by LC-MS/MS analysis; format: ADME, organism-based; details: in vivo; method in brief: as §3
[25] = Half life in Sprague-Dawley rat brain at 12 mg equivalents/kg, po; format: ADME, tissue-based
Rattus norvegicus [26] = assay: Inhibition of KMO in Sprague-Dawley rat plasma assessed as time duration for reduction in 3-HK plasma level at 10 mg/kg, po by […] analysis; format: functional; method in brief: as §4
[27] = Half life in Sprague-Dawley rat brain at 6.2 mg equivalents/kg, iv; format: ADME, tissue-based
[28] = Tmax in Sprague-Dawley rat striatum at 10 mg equivalents/kg, po after 0.25 to 12 hrs; format: ADME, organism-based
Method in brief: (§5)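 Fed male Sprague-Dawley rats given a single oral dose of 10 mg equiv/kg as 2 mg equiv/mL in 10% hydroxypropyl-β-cyclodextrin. Plasma, CSF, kidney, liver, and cortex and striatum from nonperfused brains sampled from 0.25 to 12 h.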

Brain [29] = assay: Dose normalized Cmax in Sprague-Dawley rat brain at 12 mg equivalents/kg, po; format: ADME, tissue-based; details: in vivo
[30] = Tmax in Sprague-Dawley rat plasma at 10 mg equivalents/kg, po after 0.25 to 12 hrs; format: ADME, organism-based; method in brief: as §5
[31] = Tmax in Sprague-Dawley rat cortex at 10 mg equivalents/kg, po after 0.25 to 12 hrs; format: ADME, organism-based; method in brief: as §5

For `O=C(O)c1cc(-c2ccc(OC3CC3)c(Cl)c2)ncn1`, the half-life [1] was 114 min, the fraction unbound [2] was 0.036 and the AUC/dose (Striatum) was 0.1 µM·kg·h/mg. For the same compound, the AUC(0-t) at 4 h [3] was 66 nM·h, the AUC/dose (Brain [4]) was 0.23 µM·kg·h/mg and the AUC/dose (Plasma [5]) was 3.6 µM·kg·h/mg. The AUC/dose (Cortex [6]) was 0.056 µM·kg·h/mg, the AUC/dose (Brain [7]) was 0.23 µM·kg·h/mg and the AUC/dose (Brain [8]) was 0.066 µM·kg·h/mg. For the same compound, the solubility [9] was over 1 mg/mL, the Cmax/dose (Plasma [10]) was 1.9 µM·kg/mg and the Cmax/dose (Cortex [11]) was 0.03 µM·kg/mg. It also gave an AUC/dose (Plasma [12]) of 7.6 µM·kg·h/mg, a half-life [13] of 150 min and a Tmax [14] of 60 min. It also gave an AUC/dose (Plasma [15]) of 3.1 µM·kg·h/mg, a Cmax/dose (Cerebrospinal fluid) of 0.011 µM·kg/mg and a Papp B→A [16] of 304 nm/s. It also gave a Time (Rattus norvegicus [17]) of 8 h, an IC50 [18] of 0.004 µM and an IC50 [19] of 0.072 µM. For the same compound, the Time (Rattus norvegicus [20]) was 160 min, the AUC/dose (Plasma [21]) was 2.6 µM·kg·h/mg and the inhibition (Rattus norvegicus [22]) was “Dose-dependent effect”. It also gave an AUC/dose (Plasma [23]) of 12 µM·kg·h/mg, an AUC/dose (Plasma [24]) of 3.6 µM·kg·h/mg and a half-life [25] of 102 min. It also gave a Time (Rattus norvegicus [26]) of 8 h, a half-life [27] of 42 min and a Tmax [28] of 30 min. The Cmax/dose (Brain [29]) was 0.035 µM·kg/mg, the Tmax [30] was 30 min and the Tmax [31] was 30 min.
